In general, MIC refers to the least concentration at which growth counts as inhibited. Read a low MIC as a more susceptible organism.

Experimental findings from ChEMBL document CHEMBL1649200, “Concurrent titration and determination of antibiotic resistance in ureaplasma species with identification of novel point mutations in genes associated with resistance” (2009) are described below.

In brackets after ≈: the same amount, converted by molar mass. Where only a bound is given, the exact number is not on record here.

What all share (type): functional
The subject of assay [1] is Ureaplasma parvum. The experiment in a line: Antimicrobial activity against Ureaplasma parvum SV1 isolate UHWO10 after 48 hrs by modified broth microdilution technique. The following applies: SV1 isolate UHWO10, 48 h. The procedure, abridged: (§1)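 Full-plate broth microdilution in ureaplasma selective medium (10% porcine serum, urea, phenol red, starting pH 6.65). A doubling-dilution antibiotic gradient from 64 to 0.0625 mg/liter is run, with an antibiotic-free column. An overnight culture of unknown CCU is added 1:10, then titrated 10-fold at right angles. Plates are sealed and held 48 h at 37°C. The MIC is the lowest concentration preventing colour change, read at 10⁴ CCU relative to the antibiotic-free control.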
Background: In broth dilution the organism is exposed to a series of concentrations in liquid medium.

Assay [2] deals with Ureaplasma parvum. As to the kind of experiment: Antimicrobial activity against Ureaplasma parvum isolate UHWP2 after 48 hrs by modified broth microdilution technique. The settings on record: isolate UHWP2, 48 h. The procedure, abridged:
as §1

Assay [3] relates to Ureaplasma parvum. The experiment in a line: Antimicrobial activity against Ureaplasma parvum SV14 isolate HPA32 after 48 hrs by modified broth microdilution technique. The following applies: SV14 isolate HPA32, 48 h. The procedure, abridged: as §1
Assay [4] has as its system Ureaplasma urealyticum. As to the kind of experiment: Antimicrobial activity against Ureaplasma urealyticum isolate HPA20 after 48 hrs by modified broth microdilution technique. The following applies: isolate HPA20, 48 h. In a few lines: as §1
Assay [5] relates to Ureaplasma urealyticum. The experiment in a line: Antimicrobial activity against Ureaplasma urealyticum isolate HPA12 after 48 hrs by modified broth microdilution technique. The settings on record: isolate HPA12, 48 h. The procedure, abridged: as §1
In assay [6] the test system is Ureaplasma parvum. As to the kind of experiment: Antimicrobial activity against Ureaplasma parvum isolate UHWJM after 48 hrs by modified broth microdilution technique. The procedure, abridged: as §1
Assay [7] concerns Ureaplasma urealyticum. As to the kind of experiment: Antimicrobial activity against Ureaplasma urealyticum isolate HPA3 after 48 hrs by modified broth microdilution technique. The settings on record: isolate HPA3, 48 h. The procedure, abridged: as §1
The test system of assay [8] is Ureaplasma parvum. The experiment in a line: Antimicrobial activity against Ureaplasma parvum SV1 isolate UHWQ3 after 48 hrs by modified broth microdilution technique. The settings on record: SV1 isolate UHWQ3, 48 h. The procedure, abridged: as §1
Assay [9] concerns Ureaplasma urealyticum. As to the kind of experiment: Antimicrobial activity against Ureaplasma urealyticum isolate HPA6 after 48 hrs by modified broth microdilution technique. The following applies: isolate HPA6, 48 h. In a few lines:
as §1

Assay [10] concerns Ureaplasma parvum. As to the kind of experiment: Antimicrobial activity against Ureaplasma parvum SV9 containing tetM gene. The procedure, abridged: as §1
For assay [11], the system named is Ureaplasma parvum. As to the kind of experiment: Antimicrobial activity against Ureaplasma parvum SV1 isolate HPA18 after 48 hrs by modified broth microdilution technique. The settings on record: SV1 isolate HPA18, 48 h. In a few lines: as §1
Assay [12] deals with Ureaplasma parvum. As to the kind of experiment: Antimicrobial activity against Ureaplasma parvum SV6 isolate HPA23 after 48 hrs by modified broth microdilution technique. The following applies: SV6 isolate HPA23, 48 h. The procedure, abridged: as §1
In assay [13] the test system is Ureaplasma urealyticum. As to the kind of experiment: Antimicrobial activity against Ureaplasma urealyticum isolate HPA17 after 48 hrs by modified broth microdilution technique. The settings on record: isolate HPA17, 48 h. The procedure, abridged:
as §1

As to `C[C@H]1c2cccc(O)c2C(=O)C2=C(O)[C@]3(O)C(=O)C(C(N)=O)=C(O)[C@@H](N(C)C)[C@@H]3[C@@H](O)[C@@H]21.O` [DOXYCYCLINE], the MIC worked out at 0.25 µg/mL in the assay with Ureaplasma parvum [1]; 0.5 µg/mL with Ureaplasma parvum [2]; 0.25 µg/mL with Ureaplasma parvum [3]; 0.5 µg/mL in the assay on Ureaplasma urealyticum [4]; 0.5 µg/mL in the assay on Ureaplasma urealyticum [5]; 0.5 µg/mL in the assay with Ureaplasma parvum [6]. Also, the MIC against Ureaplasma urealyticum [7] was 0.5 µg/mL; in the assay with Ureaplasma parvum [8], 0.25 µg/mL; with Ureaplasma urealyticum [9] it was 0.5 µg/mL; with Ureaplasma parvum [10] it was 64 µg/mL; against Ureaplasma parvum [11] it was 0.25 µg/mL; against Ureaplasma parvum [12] it was 16 µg/mL. In the assay on Ureaplasma urealyticum [13], the MIC was 0.25 µg/mL.

In the case of `CN(C)[C@@H]1C(O)=C(C(N)=O)C(=O)[C@@]2(O)C(O)=C3C(=O)c4c(O)cccc4[C@@](C)(O)[C@H]3C[C@@H]12` [TETRACYCLINE], the MIC is 1 µg/mL (≈ 2.25 µM) with Ureaplasma parvum [1]; 2 µg/mL (≈ 4.5 µM) with Ureaplasma parvum [2]; 1 µg/mL (≈ 2.25 µM) with Ureaplasma parvum [3]; 2 µg/mL (≈ 4.5 µM) in the assay on Ureaplasma urealyticum [4]; 2 µg/mL (≈ 4.5 µM) against Ureaplasma urealyticum [5]; 2 µg/mL (≈ 4.5 µM) in the assay with Ureaplasma parvum [6]. For the same compound, the MIC against Ureaplasma urealyticum [7] is 2 µg/mL (≈ 4.5 µM); in the assay on Ureaplasma parvum [8], 1 µg/mL (≈ 2.25 µM); in the assay with Ureaplasma urealyticum [9], 2 µg/mL (≈ 4.5 µM); with Ureaplasma parvum [10] it was more than 64 µg/mL; against Ureaplasma parvum [11] it was 2 µg/mL (≈ 4.5 µM); in the assay with Ureaplasma parvum [12], 64 µg/mL (≈ 144 µM). It took 1 µg/mL (≈ 2.25 µM) to inhibit growth with Ureaplasma urealyticum [13] (MIC).

Take `O=C(O)c1cn(C2CC2)c2cc(N3CCNCC3)c(F)cc2c1=O` [CIPROFLOXACIN]: the MIC in the assay on Ureaplasma parvum [1] is 4 µg/mL (≈ 12.1 µM); against Ureaplasma parvum [2] it was 4 µg/mL (≈ 12.1 µM); against Ureaplasma parvum [3] it was less than 2 µg/mL; against Ureaplasma urealyticum [4], 4 µg/mL (≈ 12.1 µM); in the assay with Ureaplasma urealyticum [5], 4 µg/mL (≈ 12.1 µM); with Ureaplasma parvum [6], 4 µg/mL (≈ 12.1 µM). For the same compound, the MIC against Ureaplasma urealyticum [7] was 4 µg/mL (≈ 12.1 µM); in the assay with Ureaplasma parvum [8], 4 µg/mL (≈ 12.1 µM); in the assay on Ureaplasma urealyticum [9] it was 4 µg/mL (≈ 12.1 µM); with Ureaplasma parvum [11] it was 8 µg/mL (≈ 24.1 µM); against Ureaplasma parvum [12], less than 2 µg/mL; in the assay on Ureaplasma urealyticum [13] it was 4 µg/mL (≈ 12.1 µM).

Turning to `CC[C@H]1OC(=O)[C@H](C)[C@@H](O[C@H]2C[C@@](C)(OC)[C@@H](O)[C@H](C)O2)[C@H](C)[C@@H](O[C@@H]2O[C@H](C)C[C@H](N(C)C)[C@H]2O)[C@](C)(O)C[C@@H](C)C(=O)[C@H](C)[C@@H](O)[C@]1(C)O` [ERYTHROMYCIN], the MIC against Ureaplasma parvum [1] was more than 64 µg/mL; against Ureaplasma parvum [2], 4 µg/mL (≈ 5.45 µM); against Ureaplasma parvum [3], 8 µg/mL (≈ 10.9 µM); against Ureaplasma urealyticum [4], 8 µg/mL (≈ 10.9 µM); against Ureaplasma urealyticum [5], 8 µg/mL (≈ 10.9 µM); in the assay on Ureaplasma parvum [6], 4 µg/mL (≈ 5.45 µM). The MIC against Ureaplasma urealyticum [7] was determined as 4 µg/mL (≈ 5.45 µM); in the assay on Ureaplasma parvum [8], 4 µg/mL (≈ 5.45 µM); in the assay on Ureaplasma urealyticum [9], 8 µg/mL (≈ 10.9 µM); against Ureaplasma parvum [10], 4 µg/mL (≈ 5.45 µM); in the assay with Ureaplasma parvum [11] it was 4 µg/mL (≈ 5.45 µM); against Ureaplasma parvum [12] it was 4 µg/mL (≈ 5.45 µM). In addition, the MIC in the assay on Ureaplasma urealyticum [13] was found to be 8 µg/mL (≈ 10.9 µM).

On to `CC[C@H]1OC(=O)[C@H](C)[C@@H](O[C@H]2C[C@@](C)(OC)[C@@H](O)[C@H](C)O2)[C@H](C)[C@@H](O[C@@H]2O[C@H](C)C[C@H](N(C)C)[C@H]2O)[C@](C)(O)C[C@@H](C)CN(C)[C@H](C)[C@@H](O)[C@]1(C)O` [AZITHROMYCIN], for which the MIC is 2 µg/mL (≈ 2.67 µM) in the assay with Ureaplasma parvum [1]; less than 0.25 µg/mL against Ureaplasma parvum [2]; less than 0.25 µg/mL against Ureaplasma parvum [3]; less than 0.25 µg/mL against Ureaplasma urealyticum [4]; less than 0.25 µg/mL in the assay on Ureaplasma urealyticum [5]; less than 0.25 µg/mL in the assay on Ureaplasma parvum [6]. Besides, the MIC against Ureaplasma urealyticum [7] is 0.5 µg/mL (≈ 0.668 µM); in the assay on Ureaplasma parvum [8], less than 0.25 µg/mL; in the assay with Ureaplasma urealyticum [9], less than 0.25 µg/mL; in the assay with Ureaplasma parvum [11], less than 0.25 µg/mL; in the assay on Ureaplasma parvum [12] it was less than 0.25 µg/mL; with Ureaplasma urealyticum [13] it was 0.5 µg/mL (≈ 0.668 µM).

On to `CC[C@H]1OC(=O)[C@H](C)[C@@H](O[C@H]2C[C@@](C)(OC)[C@@H](O)[C@H](C)O2)[C@H](C)[C@@H](O[C@@H]2O[C@H](C)C[C@H](N(C)C)[C@H]2O)[C@](C)(OC)C[C@@H](C)C(=O)[C@H](C)[C@@H](O)[C@]1(C)O` [CLARITHROMYCIN], for which the MIC in the assay with Ureaplasma parvum [1] is 4 µg/mL (≈ 5.35 µM); against Ureaplasma parvum [2], less than 0.125 µg/mL; against Ureaplasma parvum [3], less than 0.125 µg/mL; with Ureaplasma urealyticum [4], less than 0.125 µg/mL; against Ureaplasma urealyticum [5], less than 0.125 µg/mL; with Ureaplasma parvum [6], less than 0.125 µg/mL. For the same compound, the MIC against Ureaplasma urealyticum [7], against Ureaplasma parvum [8], with Ureaplasma urealyticum [9], with Ureaplasma parvum [11], in the assay with Ureaplasma parvum [12] and in the assay on Ureaplasma urealyticum [13] was less than 0.125 µg/mL each time.
